{"source": "ChEMBL document CHEMBL4411297", "about": "“Discovery, synthesis and anti-atherosclerotic activities of a novel selective sphingomyelin synthase 2 inhibitor” (Eur J Med Chem, 2019)", "key": {"[1]": {"target": "T1, Phosphatidylcholine:ceramide cholinephosphotransferase 2 (Homo sapiens) (UniProt Q8NHU3)", "T1 sequence (whole entry)": "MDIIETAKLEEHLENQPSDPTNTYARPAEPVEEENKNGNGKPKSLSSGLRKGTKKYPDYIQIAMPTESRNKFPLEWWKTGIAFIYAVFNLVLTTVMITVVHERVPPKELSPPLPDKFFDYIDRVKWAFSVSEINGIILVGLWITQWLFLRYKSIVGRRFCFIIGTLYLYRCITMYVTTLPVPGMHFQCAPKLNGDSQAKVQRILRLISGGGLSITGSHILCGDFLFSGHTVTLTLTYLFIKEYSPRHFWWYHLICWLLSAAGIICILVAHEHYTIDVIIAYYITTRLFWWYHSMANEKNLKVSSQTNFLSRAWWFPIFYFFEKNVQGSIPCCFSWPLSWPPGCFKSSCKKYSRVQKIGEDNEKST", "experiment": "(§1) Inhibition of purified SMS2 (unknown origin) using C6-NBD-Ceramide and DMPC as substrates preincubated for 5 mins followed by substrate addition and measured after 30 mins by TLC or HPLC method", "outline": "(§2)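 Purified SMS1 or SMS2 in DDM detergent buffer; inhibitor in DMSO pre-incubated 5 min at room temperature, then C6-NBD-ceramide and DMPC added, 30 min at 37 °C; ethanol quench, TLC or HPLC read-out. Activity expressed as percent of no-inhibitor vehicle; IC50 from ten (SMS1) or eight (SMS2) concentrations, mean ± SD, n = 3.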"}, "[2]": {"target": "T2, Phosphatidylcholine:ceramide cholinephosphotransferase 2 (Homo sapiens, UniProt Q8NHU3)", "T2 sequence (Q8NHU3 whole entry)": "T1 sequence (whole entry)", "experiment": "as §1", "outline": "as §2"}, "[3]": {"target": "T1, Phosphatidylcholine:ceramide cholinephosphotransferase 2 (Homo sapiens)", "experiment": "Inhibition of SMS2 in human HuH7 cells assessed as down regulation of apoB secretion incubated for 17 hrs followed by further incubation for 2 hrs in presence of [35S]-methionine", "assay_type": "cell-based", "outline": "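Huh7 human hepatoma cells treated with inhibitor 17 h, then pulse-labeled with [³⁵S]-methionine for 2 h with vehicle or compound; secreted [³⁵S]-apoB in medium detected and quantified.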"}, "BMDM [4]": {"system": "BMDM", "experiment": "Induction of cytosolic IkappaBalpha […] in LPS-stimulated C57BL/6J mouse bone marrow derived macrophages preincubated for 17 hrs followed by LPS-stimulation and measured after 6 hrs by Western blot analysis", "assay_type": "functional, cell-based", "outline": "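Bone marrow-derived macrophages from femurs of 8-week-old male C57BL/6J mice, preincubated with a range of concentrations for 17 h, then stimulated with 1 µg/ml LPS. Cells lysed in RIPA buffer with protease inhibitors. Western blot probed for IκBα with β-actin as loading control, ECL detection. Mean ± SD, n = 7.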"}, "BMDM [5]": {"system": "BMDM", "experiment": "Inhibition of LPS-induced MCP1 production in C57BL/6J mouse bone marrow derived macrophages at 6.25 to 50 uM preincubated for 17 hrs followed by LPS-stimulation and measured after 6 hrs by ELISA", "assay_type": "functional, cell-based", "outline": "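Mouse bone marrow-derived macrophages exposed to a range of inhibitor concentrations for 17 h, then LPS 50 ng/ml for 6 h; IL-6 and MCP-1 in culture medium quantified by ELISA. Mean ± SD, n = 7.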"}, "[6]": {"experiment": "Tmax in C57BL/6J mouse at 100 mg/kg/day, ig by HPLC-MS/MS analysis", "assay_type": "ADME, organism-based", "details": "in vivo, po", "outline": "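Male C57BL/6J mice (6–8 weeks, ~20 g), fasted 12 h, given a single intragastric dose of 25, 50 or 100 mg/kg in 10% DMSO/30% PEG/0.9% NaCl. Retro-orbital blood at 5 min to 8 h; plasma protein-precipitated with methanol plus internal standard, assayed by LC-MS/MS; noncompartmental analysis. Mean ± SD, n = 6.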"}, "[7]": {"experiment": "Cmax in C57BL/6J mouse at 100 mg/kg/day, ig by HPLC-MS/MS analysis", "assay_type": "ADME, organism-based", "design": "dose 100 mg/kg/day, route intragastric", "details": "in vivo, po", "outline": "(§3)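 Male C57BL/6J mice, six to eight weeks old, about 20 g, fasted 12 h with free water. Given a single intragastric dose of 25, 50 or 100 mg/kg in 10% DMSO/30% PEG-100/0.9% NaCl. Blood taken retro-orbitally at 5 min to 8 h. Plasma protein-precipitated with methanol plus internal standard, then HPLC-MS/MS on a C18 column. Noncompartmental analysis, n = 6.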"}, "[8]": {"experiment": "Apparent volume of distribution during terminal phase in C57BL/6J mouse at 100 mg/kg/day, ig by HPLC-MS/MS analysis", "assay_type": "ADME, organism-based", "details": "in vivo, po, read-out: Vz/F", "outline": "as §3"}, "[9]": {"experiment": "Cmax in C57BL/6J mouse at 25 mg/kg/day, ig by HPLC-MS/MS analysis", "assay_type": "ADME, organism-based", "design": "dose 25 mg/kg/day, route intragastric", "details": "in vivo, po", "outline": "as §3"}, "Mus musculus [10]": {"system": "Mus musculus", "experiment": "Effect on plasma AST levels in C57BL/6J mouse at 100 mg/kg/day, ig qd for 7 days measured on day 7", "assay_type": "ADME, organism-based", "details": "in vivo, po, 168 h", "outline": "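C57BL/6J mice dosed by gavage at 100 mg/kg once daily for 7 days. Plasma SM sampled on days 0, 3 and 7. Plasma ALT and AST measured on day 7 by automated analyzer. Compared with vehicle, n = 10.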"}, "Mus musculus [11]": {"system": "Mus musculus", "experiment": "Anti-atherosclerotic activity in apoE knockout mouse fed with western-type diet assessed as reduction in plasma SM level at 12.5 mg/kg/day, ig for 7 weeks relative to control", "assay_type": "functional", "design": "scale not given: the % may be the effect or the level left", "outline": "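ApoE KO mice on Western-type diet, dosed by gavage at 12.5 or 40 mg/kg/day for 7 weeks, n = 10. Blood collected at 20 weeks of age. Plasma SM measured by a previously reported method. ALT and AST read on an automated biochemical analyzer.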"}, "Mus musculus [12]": {"system": "Mus musculus", "experiment": "Anti-atherosclerotic activity in apoE knockout mouse fed with western-type diet assessed as reduction in monocyte count at 40 mg/kg/day, ig for 7 weeks by flow cytometric analysis relative to control", "assay_type": "functional", "design": "scale not given: the % may be the effect or the level left", "outline": "(§4)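 ApoE KO mice started at 8 weeks old on Western-type diet for 6 weeks. Then dosed by gavage daily with vehicle, 12.5 or 40 mg/kg for 7 weeks with the diet continued, 10 mice per group. Blood single-cell suspensions stained with antibodies in PBS and analysed by flow cytometry. Mean ± SD, n = 5.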"}, "Mus musculus [13]": {"system": "Mus musculus", "experiment": "Anti-atherosclerotic activity in apoE knockout mouse fed with western-type diet assessed as reduction in CD4+/CD8+ cell ratio at 12.5 mg/kg/day, ig for 7 weeks by flow cytometric analysis relative to control", "assay_type": "functional", "design": "scale not given: the % may be the effect or the level left", "outline": "as §4"}, "Mus musculus [14]": {"system": "Mus musculus", "experiment": "Anti-atherosclerotic activity in apoE knockout mouse fed with western-type diet assessed as reduction in CD11b+/CD11c+ dendritic cells at 12.5 mg/kg/day, ig for 7 weeks by flow cytometric analysis", "assay_type": "functional, organism-based", "outline": "as §4"}, "Mus musculus [15]": {"system": "Mus musculus", "experiment": "Anti-atherosclerotic activity in apoE knockout mouse fed with western-type diet assessed as reduction in CD11b+/Ly6C++/Ly6G+ dendritic cells at 12.5 mg/kg/day, ig for 7 weeks by flow cytometric analysis relative to control", "assay_type": "functional", "design": "scale not given: the % may be the effect or the level left", "outline": "as §4"}, "Mus musculus [16]": {"system": "Mus musculus", "experiment": "Anti-atherosclerotic activity in apoE knockout mouse fed with western-type diet assessed as reduction in CD11b+/Ly6C++/Ly6G+ dendritic cells at 40 mg/kg/day, ig for 7 weeks by flow cytometric analysis relative to control", "assay_type": "functional", "design": "scale not given: the % may be the effect or the level left", "outline": "as §4"}, "Mus musculus [17]": {"system": "Mus musculus", "experiment": "Anti-atherosclerotic activity in apoE knockout mouse fed with western-type diet assessed as reduction in lesions in whole aorta at 12.5 mg/kg/day, ig for 7 weeks by oil-red O staining-based assay relative to control", "assay_type": "functional", "design": "scale not given: the % may be the effect or the level left", "outline": "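ApoE KO mice fed Western-type diet, then given 12.5 or 40 mg/kg/day by gavage in 30% PEG-400/10% DMSO/0.9% NaCl for 7 weeks. Aortic root: H&E-stained 4 µm sections, mean lesion area from 6 sections per animal. Whole aorta: en face Oil Red O staining, percentage of area stained. Compared with vehicle, n = 10.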"}}, "note": "Calls of active or inactive are those of the source. The calls are words filed in the database; no cut-off is given here.", "data": [{"smiles": "CCc1ccccc1COc1ccccc1C(=O)Nc1cccnc1", "values": [{"measurement": "inhibition", "setting": "[1]", "value": "Dose-dependent effect"}, {"measurement": "IC50", "setting": "[2]", "value": 91, "unit": "nM"}, {"measurement": "inhibition", "setting": "[3]", "value": "Dose-dependent effect"}, {"measurement": "Activity", "setting": "BMDM [4]", "value": "Dose-dependent effect"}, {"measurement": "inhibition", "setting": "BMDM [5]", "value": "Active"}, {"measurement": "Tmax", "setting": "[6]", "value": 6, "unit": "min"}, {"measurement": "Cmax", "setting": "[7]", "value": 14100, "unit": "ng/mL"}, {"measurement": "Vd/F", "setting": "[8]", "value": 28.8, "unit": "L"}, {"measurement": "Cmax", "setting": "[9]", "value": 2530, "unit": "ng/mL"}, {"measurement": "Activity", "setting": "Mus musculus [10]", "value": "Non-Toxic"}, {"measurement": "Activity", "setting": "Mus musculus [11]", "value": 25, "unit": "%"}, {"measurement": "Activity", "setting": "Mus musculus [12]", "value": 50, "unit": "%"}, {"measurement": "Activity", "setting": "Mus musculus [13]", "value": 34, "unit": "%"}, {"measurement": "Activity", "setting": "Mus musculus [14]", "value": "inactive"}, {"measurement": "Activity", "setting": "Mus musculus [15]", "value": 16, "unit": "%"}, {"measurement": "Activity", "setting": "Mus musculus [16]", "value": 43, "unit": "%"}, {"measurement": "Activity", "setting": "Mus musculus [17]", "value": 32, "unit": "%"}]}]}
